In ChEMBL document CHEMBL1759858, “The novel anti-tumor agents of 4-triazol-1,8-naphthalimides: synthesis, cytotoxicity, DNA intercalation and photocleavage” (Eur J Med Chem, 2011):
pIC50: −log10 of the molar value. Activity calls are given as the source filed them. The calls are words filed in the database; no cut-off is given here.

Legend:
MCF7 [1] = assay: Ratio of IC50 for amonafide to compound for human MCF7 cells; assay type: functional
Outline: (§1)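 The ratio compares IC50s from the 48 h MTT assay on MCF-7 or 7721 cells (1 × 10⁵ cells/ml, readout at 570 nm, ≥3 experiments). Amonafide was run as the control under the same conditions, and the ratio is its IC50 divided by the compound's.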

Nucleic Acid [2] = assay: Induction of DNA cleavage measured using 2 hrs UV-irradiated Escherichia coli super coiled pBR322 DNA assessed as formation of linear form 3 DNA at 100 uM by agarose gel electrophoresis; assay type: nucleic-acid assay
Outline: (§2)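 Supercoiled pBR322 plasmid (0.05 mM bp) in Tris-HCl (pH 7.5) was incubated with compound at 37 °C and irradiated with 365 nm UV for 2 h. Controls were DNA alone, with and without irradiation. Cleavage forms were resolved on 1% agarose gel electrophoresis.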

Calf thymus DNA [3] = assay: Binding affinity to calf thymus DNA assessed as DNA damage at increasing compound to DNA ratio by viscosity measurement; assay type: nucleic-acid assay; settings: Bos taurus
Outline: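 Calf thymus DNA was dissolved in 30 mM Tris-HCl (pH 7.5), held overnight at 4 °C, sonicated for 10 min and filtered to remove insoluble material. Viscosity was then measured as the compound-to-DNA ratio was increased.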

HeLa [4] = assay: Ratio of IC50 for amonafide to compound for human HeLa cells; assay type: functional
MCF7 [5] = assay: Cytotoxicity against human MCF7 cells after 48 hrs by MTT assay; assay type: functional, cell-based; settings: MCF7, 48 h
Outline: (§3)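 MCF-7 and 7721 cells were plated at 1 × 10⁵ cells/ml and exposed for 48 h to a concentration range of compound added from DMSO (final DMSO/medium below 0.001). MTT (5 mg/mL stock in PBS) was added for 3 h, and formazan was dissolved in SDS 200 g/L/50% formamide lysis buffer (pH 4.7). Absorbance was read at 570 nm, with ≥3 experiments. IC50 was taken from mean % absorbance plotted against concentration.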

HeLa [6] = assay: Cytotoxicity against human HeLa cells after 48 hrs by MTT assay; assay type: functional, cell-based
Calf thymus DNA [7] = assay: Binding affinity to calf thymus DNA assessed as induction of hypochromatic effect by spectrophotometry; assay type: nucleic-acid assay; settings: Bos taurus
Outline: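 UV-vis absorption spectra of a fixed compound concentration were recorded during stepwise addition of calf thymus DNA in 30 mM Tris-HCl (pH 7.5). Hypochromicity and bathochromic shift were monitored, and the binding constant was calculated from an equation applied to the absorbance data.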

SMMC-7721 [8] = assay: Cytotoxicity against human SMMC7721 cells after 48 hrs by MTT assay; assay type: functional, cell-based; settings: SMMC-7721, 48 h; outline: as §3
SMMC-7721 [9] = assay: Ratio of IC50 for amonafide to compound for human SMMC7721 cells; assay type: functional; outline: as §1
Nucleic Acid [10] = assay: Induction of DNA cleavage measured using 2 hrs UV-irradiated Escherichia coli super coiled pBR322 DNA assessed as formation of relaxed open circular form 2 DNA at 100 uM by agarose gel electrophoresis; assay type: nucleic-acid assay; outline: as §2
Calf thymus DNA [11] = assay: Binding affinity to calf thymus DNA at compound to DNA ratio of <= 0.20 by circular dichroism; assay type: nucleic-acid assay; settings: Bos taurus
Outline: (§4)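 CD spectra were recorded on calf thymus DNA at a fixed concentration in Tris-HCl buffer (pH 7.0). Compound was titrated at R (compound/DNA) ratios of 0.02, 0.04, 0.10, 0.16, 0.20, 0.30, 0.40, 0.60, 0.80, 1.00, 1.2 and 1.40, and compared with free DNA.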

Calf thymus DNA [12] = assay: Binding affinity to calf thymus DNA at compound to DNA ratio of > 0.80 by circular dichroism; assay type: nucleic-acid assay; settings: Bos taurus; outline: as §4
Calf thymus DNA [13] = assay: Binding affinity to calf thymus DNA at compound to DNA ratio of >0.20 to < 0.80 by circular dichroism; assay type: nucleic-acid assay; settings: Bos taurus; outline: as §4

| Activity (Nucleic Acid [2]) | Kb (Calf thymus DNA [7]) | Activity (Nucleic Acid [10]) | Activity (Calf thymus DNA [11]) | Activity (Calf thymus DNA [12]) | Activity (Calf thymus DNA [13]) | Compound | Ratio IC50 (MCF7 [1]) | Activity (Calf thymus DNA [3]) | Ratio IC50 (HeLa [4]) | pIC50 (MCF7 [5]) | pIC50 (HeLa [6]) | pIC50 (SMMC-7721 [8]) | Ratio IC50 (SMMC-7721 [9]) |
| --- | --- | --- | --- | --- | --- | --- | --- | --- | --- | --- | --- | --- | --- |
| Active |  | Active | Active | inactive | Active | CCN(CC)CCN1C(=O)c2cccc3c(-n4cc(-c5ccccc5)nn4)ccc(c23)C1=O |  |  |  | 5.96 | 4.57 | 5.72 |  |
|  |  | Active |  |  |  | O=C1c2cccc3c(-n4cc(-c5ccccc5)nn4)ccc(c23)C(=O)N1CCO |  | inactive |  | < 4.00 | < 4.00 | < 4.00 |  |

Further lines, the molecule ahead of its results:

| Compound | Activity (Nucleic Acid [2]) | Kb (Calf thymus DNA [7]) | Activity (Nucleic Acid [10]) | Activity (Calf thymus DNA [11]) | Activity (Calf thymus DNA [12]) | Activity (Calf thymus DNA [13]) | Ratio IC50 (MCF7 [1]) | Activity (Calf thymus DNA [3]) | Ratio IC50 (HeLa [4]) | pIC50 (MCF7 [5]) | pIC50 (HeLa [6]) | pIC50 (SMMC-7721 [8]) | Ratio IC50 (SMMC-7721 [9]) |
| --- | --- | --- | --- | --- | --- | --- | --- | --- | --- | --- | --- | --- | --- |
| CN(C)CCN1C(=O)c2cccc3c(-n4cc(-c5ccccc5)nn4)ccc(c23)C1=O | Active | 2.95 ×10⁵ /M | Active |  |  |  | 5.2 | Active | 1.7 | 6.49 | 5.99 | 6.33 | 9.2 |
| CN(C)CCN1C(=O)c2cccc3cc(N)cc(c23)C1=O [AMONAFIDE] |  |  |  |  |  |  |  |  |  | 5.77 | 5.76 | 5.37 |  |
| CCCCN1C(=O)c2cccc3c(-n4cc(-c5ccccc5)nn4)ccc(c23)C1=O |  |  | Active |  |  |  |  |  |  | 4.71 | 4.71 | 4.48 |  |
| O=C1c2cccc3c(-n4cc(-c5ccccc5)nn4)ccc(c23)C(=O)N1CCN1CCNCC1 |  |  | Active |  |  |  |  |  |  | 6.08 | 4.01 | 5.81 |  |
